# The list is not random: actives were taken first. Their share in the collection is about 3.5%.
# Yeast growth inh = yeast BB579 growth reduction in restrictive medium; S. cerevisiae BB579 growth, OD615, 48 h; inhibition, % at 10 µM; 0.51% of 140,000 active; AID 804;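 active means inhibition above a set limit, 3 SD over the mean compound inhibition, cut at about 44% in these data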
#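 controls = amphotericin B 10 µg/mL, positive | assay system = DeaD yeast strain BB579 | schedule = 48 h compound exposure at 30 °C after 4 h preincubation | detection = OD615 turbidity measurement | medium = restrictive CSMM-D medium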
# RAM inhibit = blocks the yeast RAM network; inhibition, % at 50 µM; 1.8% of 190,000 active; S. cerevisiae dse1pr::URA3 reporter, 5-FOA growth OD615, 2 d; analog-sensitive cbk1-as2 kinase mutant strain; AID 868;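 active means inhibition above a set limit, 3 SD over mean compound inhibition, cut at about 8.4% in these data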;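 further: 0% = DMSO-only wells with no growth and 100% = 10 µM 1-NA-PP1 full growth; inhibition rescues growth on 5-FOA so higher OD means more RAM inhibition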
# MT stabilize HCS = microtubule stabilization, imaging screen. % tubulin-high responders, % at 10 µM. HeLa tubulin immunostaining HCS, 24 h; share of cells brighter than vehicle mean+2SD. 0.83% of 200,000 active;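 active means plate Z-score above 3 for both tubulin-high and condensed-nucleus cell shares, with cell loss under 80%, at 10 µM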;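 further: anti alpha tubulin signal scored within the nucleus-defined area of each cell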
# b-catenin transl = alters nuclear translocation of beta-catenin in HeLa cells; immunofluorescence imaging; nuclear translocation activity, % at 5 µM; 0.3% of 190,000 active; AID 1665;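 active means nuclear translocation activity above 50% at 5 µM, with a well cell count of 50 or more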;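 further: per-cell ratio of nuclear to cytoplasmic median beta-catenin stain intensity; plate controls were DMSO negative control for no effect and GSK-3 inhibitor IX positive control for full effect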
#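 System: HeLa cells, endogenous beta-catenin; compound dosing: 5 µM primary single dose, 0.1% DMSO, 0.02–20 µM confirmation series; incubation: 24 h compound exposure at 37°C, 5% CO2; signal: beta-catenin immunofluorescence imaging with DAPI; evaluation: % activation, nuclear-to-cytoplasmic median beta-catenin signal ratio per cell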
# Efa HMGR inh = inhibitors of class II HMG-CoA reductase from Enterococcus faecalis. purified E. faecalis HMGR, NADPH absorbance 340 nm kinetic. 0.41% of 190,000 active. inhibition, % at 10 µM. AID 1066;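 active means inhibition above a set limit, the median over all tested compounds plus 3 SD, cut at about 9.5% in these data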;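 further: enzyme runs in reverse so mevalonate oxidation gives rising NADPH absorbance; 0% = complete reaction with DMSO and 100% = background rate lacking mevalonate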
# Yeast life ext = extends the lifespan of yeast; S. cerevisiae growth with nicotinamide, OD615; deaD strain in restrictive glucose medium; inhibition of the nicotinamide effect, % at 10 µM; 0.68% of 130,000 active;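 active means inhibition above a set limit, placed 3 SD over the median of all compounds, cut at about 26% in these data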;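 further: 0% = nicotinamide-treated wells and 100% = cells grown without nicotinamide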
#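 assay system = DeaD-strain S. cerevisiae | measured by = absorbance at 615 nm | probe or stimulus = nicotinamide 1.5 mM | buffer or medium = CSMM-D glucose medium, restrictive | times = 48 h at 30 °C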
# * hit, by the source's call; x = no result shown.
SMILES,Yeast growth inh,RAM inhibit,MT stabilize HCS,b-catenin transl,Efa HMGR inh,Yeast life ext
COc1ccccc1-c1nnc(SCC(=O)NCc2cccs2)n1N,x,1,4,-4,-1,x
Cc1ccc(C(=O)NCC(=O)OC(C)C(=O)Nc2ccc(N3CCOCC3)cc2)s1 (stereo not drawn),x,x,x,0,x,x
Cc1oc(C(C)(C)C)cc1C(N)=O,x,x,x,-3,x,x
CCOc1ccccc1/C=N/Nc1ccccc1[N+](=O)[O-],-15,9.8*,1,-1,-5,3
Cc1cc(C)c2c(N)c3cccc(C)c3nc2n1,-1,-1,13*,-3,-9,-2
O=C(Nc1ccc(N2CCOCC2)cc1)c1ccc2nc(-c3ccco3)c(-c3ccco3)nc2c1,-27,7,4,0,2,-19
CCN(CC(=O)Nc1ccc(OC)c(Cl)c1)CC(=O)NC(C)C,x,2,1,-1,-3,x
CCN1CCN(c2cc(C)nc(-c3ccccc3O)n2)CC1,x,x,x,1,x,x
CCCc1c(C(=O)NNc2cccc(Cl)c2)cnn1-c1ccccc1,x,x,x,0,x,x
COc1ccc(OCC(O)Cn2cnc(-c3ccc(Br)cc3)c2)cc1 (stereo not drawn),-25,4,3,0,-3,x
Cc1ccc(NC(=O)C(C)c2cccc(C(=O)c3ccccc3)c2)cc1O (stereo not drawn),-56,8.8*,2,-1,-1,7
Cc1cc(C)c(S(=O)(=O)Nc2ccc(O)cc2)c(C)c1,17,-1,2,3,1,-8
O=C(CC1NCCNC1=O)NC1Cc2ccccc2C1 (stereo not drawn),x,x,x,0,x,x
CC(C)C(=O)Nc1ccc(S(=O)(=O)Nc2ccccn2)cc1,x,0,4,0,0,x
COc1ccc(O)c(C(=O)c2cc(C#N)c(=O)n(CC3CCCO3)c2)c1 (stereo not drawn),-20,1,4,-2,-1,113*
S=c1[nH]nc(COc2ccccc2)n1/N=C/c1ccncc1,x,2,1,-5,8,x
O=C1c2cccc3cccc(c23)C(=O)N1c1cccnc1,49*,-1,6,-1,1,-31
O=C(NC(=S)NNC(=O)c1ccccc1O)c1ccco1,-58,1,8,0,0,82*
CN(Cc1cccc2ccccc12)C(=O)c1cc(COc2c(F)cccc2F)on1,x,6,1,1,-1,x
CCOC(=O)c1c(C)oc2c1c(C(c1cccnc1)N1CCN(C)CC1)c(O)c1ccccc12 (stereo not drawn),x,x,x,-4,x,x
CC(C)CSC1=NSC2=NC(=O)/C(=C\c3coc4ccccc4c3=O)C(=N)N12,x,9.0*,2,x,-8,x
CN(/N=C/c1cc(Cl)cc(Cl)c1O)c1c(Cl)cccc1[N+](=O)[O-],x,x,x,2,x,x
CCOC(=O)c1[nH]c(C)c(C(=O)Nc2ccccc2C)c1C,-8,1,31*,43,3,-8
COC(=O)[C@@H]1C[C@H]1[C@@H](NC(=O)c1ccccc1)c1ccccc1,-6,0,7,-2,1,-2
COc1ccccc1NS(=O)(=O)c1ccc(Cl)c(NC(=O)c2sc3cc(Cl)ccc3c2Cl)c1,x,9.0*,5,-5,-4,x
SMILES,Yeast growth inh,RAM inhibit,MT stabilize HCS,b-catenin transl,Efa HMGR inh,Yeast life ext
CCOC(=O)C1=C(C)N=c2s/c(=C3\C(=O)Nc4ccccc43)c(=O)n2C1c1ccc2c(c1)OCO2 (stereo not drawn),-26,10*,2,-1,-2,-10
C=CCNc1oc(Cc2cccc3ccccc23)nc1C#N,-5,6,5,1,3,-6
CCOc1ccc(NCc2nnc(SCC(=O)Nc3cc(C)on3)n2-c2ccccc2OC)cc1,-44,2,24*,1,-5,-6
C[C@@H](C(=O)NCc1ccc(S(C)(=O)=O)cc1)[C@H]1C[C@]1(C)[C@H](NC(=O)OCc1ccccc1)c1ccccc1,-23,9.2*,3,x,2,3
O=c1cc(-c2ccccc2F)oc2ccccc12,-5,0,2,1,-4,x
CCc1sc(N(C(=O)Cc2ccccc2)c2cccc(F)c2)nc1-c1ccc(C)cc1,-29,8.9*,3,x,-3,-9
O=Cc1ccccc1OS(=O)(=O)c1ccccc1,-24,-1,2,0,-2,49*
O=C(NCc1cccnc1)/C(=C/c1ccc(-c2ccc(Cl)cc2)o1)S(=O)(=O)c1ccccc1,-68,1,63,x,-3,53
CC1CN(C(NC(=O)c2ccccc2)C(Cl)(Cl)Cl)CC(C)O1 (stereo not drawn),x,0,1,x,-2,x
C#CCn1c(-c2cccs2)nc2ccccc21,x,0,3,0,14*,x
O=C(Cc1cccs1)NNC(=S)NC(=O)c1ccccc1,86*,0,5,-1,-3,7
Oc1ccc2cc(Br)ccc2c1CN1CCCC1,x,-1,6,2,0,x
O=C(O)Cc1ccc2sc(-c3ccccc3)nc2c1,49*,0,1,x,1,-9
O=C(Nc1ccccc1)C1=C[C@@H](C2CCCCC2)C[C@@H](OCCCCO)O1,x,5,5,0,-2,x
c1ccc(NCc2nc3ccccc3n2CCOc2ccccc2)cc1,-23,-1,3,0,-4,41*
CCN(CC)c1ccc(C(=S)NCc2ccccc2)cc1,x,2,2,-2,-7,x
CCN1CCN(c2cc(-c3ccccc3)nc3cc(-c4cccc(F)c4)nn23)CC1,-66,-1,3,1,9.6*,x
Cn1c(=O)c2c(nc(NCCOc3ccc(C(C)(C)C)cc3)n2C)n(C)c1=O,-66,6,4,0,13*,5
COc1ccc(C(=O)N2CCN(c3cccc(Cl)c3)CC2)c(OC)c1,-40,2,44*,x,0,-1
Cc1cc(C)nc(NS(=O)(=O)c2ccc(NC(=O)CCN3C(=O)c4ccccc4C3=O)cc2)n1,6,0,3,1,0,38*
N=C1C(c2nc3ccccc3c(=O)[nH]2)=C(O)CN1c1ccccc1,-59,3,42*,x,-4,-3
Cc1[nH][nH]c(=O)c1N=Nc1ccccc1Cl,x,x,x,3,x,x
N#C/C(=N/O)c1nc(-c2ccc(F)cc2)cs1,54*,-1,3,-1,-2,-3
CCOC(=O)N/N=C/c1ccc(OCCSc2ccc(Cl)cc2)c(OCC)c1,2,5,3,5,-4,3
O=C(O)C(=O)/C(=C\c1cccc2ccccc12)c1ccc2ccccc2n1,-46,2,41*,x,2,30*

# Screens as filed in PubChem.
